# Published values collected from several papers.
# Protocols differ between the studies behind these lines.
SMILES,tested on,test,test system,conditions,measurement,value
Cc1cc(C)nc(Nc2ncc(C(=O)NCCc3c(C)[nH]c4ccccc34)cn2)c1,,metabolic stability,"male human, hepatocytes",1 µM,half-life,41 min
O=C1[O][Pt]2([NH][C@@H]3CCCC[C@H]3[NH]2)[O]C1=O (relative stereo),,,"cynomolgus monkey, plasma","intravenous, 2 mg/kg",AUC(0-t),9170 ng·h/mL
N=c1c2c(-c3ccccc3)c(-c3ccccc3)n(Cc3ccccc3)c2ncn1[C@H]1CC[C@H](O)CC1,,,"male cynomolgus monkey, plasma","oral, 1 mg/kg, single dose",AUC(0-inf),27800 ng·h/mL
CCCCCCCCCCOc1cc2c(O)c(C(=O)OCC)cnc2cc1OCC,HepG2,cell growth or viability,,72 h,IC50,> 100 µM
CN1CCCCC1Cn1cc(C(=O)c2cc([N+](=O)[O-])ccc2I)c2ccccc21 (racemic),,,"mouse, plasma","intravenous, 25 mg/kg",MRT,54.7 min
COC(=O)[C@@H]1[C@@H](c2ccccc2)[C@]2(c3ccc(OC)cc3)Oc3cc(OC)cc(OC)c3[C@@]23N=C(C)N[C@@]13O,HepG2,"cell growth or viability, MTT",,48 h,CC50,0.0105 µM
O=C(c1ccc(-n2sc3ncccc3c2=O)cc1)N1CCOCC1,,metabolic stability,"human, liver microsomes",,half-life,> 120 min
CCC1(c2ccccc2)C(=O)NC(=O)NC1=O,HepG2,"cell growth or viability, ATP luminescence",,,CC50,> 1000 µM
